# Measurements: ChEMBL document CHEMBL1641573, “3-[(Imidazolidin-2-yl)imino]indazole ligands with selectivity for the α(2)-adrenoceptor compared to the imidazoline I(1) receptor” (Bioorg Med Chem, 2011)
# What was measured:
# [1] = molecular target: T1, Alpha-2A adrenergic receptor (Homo sapiens) (UniProt P08913); assay: Agonist activity at human recombinant alpha2A adrenergic receptor expressed in CHO cells assessed as induction of [35S]GTPgammaS binding after 60 mins by scintillation counting relative to noradrenaline; format: functional, cell-based
# T1 sequence (whole entry): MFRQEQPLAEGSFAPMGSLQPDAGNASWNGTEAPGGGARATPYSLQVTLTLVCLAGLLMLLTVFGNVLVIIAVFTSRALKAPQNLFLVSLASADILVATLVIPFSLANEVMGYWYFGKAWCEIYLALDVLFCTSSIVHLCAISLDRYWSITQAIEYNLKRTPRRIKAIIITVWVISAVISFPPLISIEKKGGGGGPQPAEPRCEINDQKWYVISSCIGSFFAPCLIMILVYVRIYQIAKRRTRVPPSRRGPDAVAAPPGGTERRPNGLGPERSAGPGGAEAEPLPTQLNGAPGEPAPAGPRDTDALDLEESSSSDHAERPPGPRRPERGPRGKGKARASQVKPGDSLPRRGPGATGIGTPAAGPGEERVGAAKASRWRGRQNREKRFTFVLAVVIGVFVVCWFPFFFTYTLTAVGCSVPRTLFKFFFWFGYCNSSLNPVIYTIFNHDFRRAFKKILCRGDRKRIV
# Procedure, shortened: (§1)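 Membranes from CHO-K1 cells expressing human α2A-adrenoceptor, in Tris buffer pH 7.4 with 10 µM GDP, 5 mM MgCl2 and 150 mM NaCl; 5 µg protein preincubated with agonist 30 min at 37 °C, then 0.1 nM [35S]GTPγS for 60 min at 37 °C. Filtration and scintillation counting, duplicates, at least three repeats. Curve fit gave EC50 and intrinsic activity as % of noradrenaline.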
# [2] = molecular target: T2, Alpha-2A adrenergic receptor (Homo sapiens, UniProt P08913); assay: Agonist activity at human recombinant alpha2A adrenergic receptor expressed in CHO cells assessed as induction of [35S]GTPgammaS binding after 60 mins by scintillation counting; format: functional, cell-based
# T2 sequence (P08913 whole entry): T1 sequence (whole entry)
# Procedure, shortened: as §1, with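 “repeats.” for “repeats. Curve fit gave EC50 and intrinsic activity as % of noradrenaline.”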
# [3] = molecular target: T3, Adrenergic receptor alpha-1 (Rattus norvegicus, UniProt P15823+P23944+P43140); assay: Displacement of [3H]prazosin from alpha1 adrenergic receptor in Sprague-Dawley rat brain membrane after 45 mins by liquid scintillation counting; format: cell membranes
# T3 sequence (P15823 whole entry): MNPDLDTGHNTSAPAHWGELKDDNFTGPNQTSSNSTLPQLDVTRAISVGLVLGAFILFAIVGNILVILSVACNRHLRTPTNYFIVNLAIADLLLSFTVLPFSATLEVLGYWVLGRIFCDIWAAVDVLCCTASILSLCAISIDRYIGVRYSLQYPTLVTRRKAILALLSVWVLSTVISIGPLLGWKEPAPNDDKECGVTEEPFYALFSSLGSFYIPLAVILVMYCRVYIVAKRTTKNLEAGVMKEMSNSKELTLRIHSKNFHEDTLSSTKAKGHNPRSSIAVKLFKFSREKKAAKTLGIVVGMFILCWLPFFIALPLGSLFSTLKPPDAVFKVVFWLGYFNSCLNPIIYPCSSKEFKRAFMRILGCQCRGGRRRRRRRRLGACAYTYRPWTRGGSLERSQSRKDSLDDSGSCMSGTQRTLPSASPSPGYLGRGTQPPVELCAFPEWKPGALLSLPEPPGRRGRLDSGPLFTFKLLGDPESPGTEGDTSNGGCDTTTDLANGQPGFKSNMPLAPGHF
# T3 sequence (P23944 whole entry): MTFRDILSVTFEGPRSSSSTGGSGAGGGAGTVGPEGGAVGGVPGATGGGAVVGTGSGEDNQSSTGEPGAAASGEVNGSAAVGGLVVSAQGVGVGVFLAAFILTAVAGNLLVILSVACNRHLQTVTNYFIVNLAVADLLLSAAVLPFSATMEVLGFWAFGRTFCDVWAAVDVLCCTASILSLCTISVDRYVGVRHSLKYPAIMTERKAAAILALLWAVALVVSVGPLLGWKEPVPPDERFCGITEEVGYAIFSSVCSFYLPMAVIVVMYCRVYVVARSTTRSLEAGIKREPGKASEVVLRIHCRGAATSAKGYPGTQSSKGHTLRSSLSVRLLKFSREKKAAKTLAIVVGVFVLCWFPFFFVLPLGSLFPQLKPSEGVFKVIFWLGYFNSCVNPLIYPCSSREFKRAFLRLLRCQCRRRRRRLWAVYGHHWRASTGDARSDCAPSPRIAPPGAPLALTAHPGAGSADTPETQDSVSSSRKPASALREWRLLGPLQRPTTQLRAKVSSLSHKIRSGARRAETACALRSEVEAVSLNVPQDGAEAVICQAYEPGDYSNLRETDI
# T3 sequence (P43140 whole entry): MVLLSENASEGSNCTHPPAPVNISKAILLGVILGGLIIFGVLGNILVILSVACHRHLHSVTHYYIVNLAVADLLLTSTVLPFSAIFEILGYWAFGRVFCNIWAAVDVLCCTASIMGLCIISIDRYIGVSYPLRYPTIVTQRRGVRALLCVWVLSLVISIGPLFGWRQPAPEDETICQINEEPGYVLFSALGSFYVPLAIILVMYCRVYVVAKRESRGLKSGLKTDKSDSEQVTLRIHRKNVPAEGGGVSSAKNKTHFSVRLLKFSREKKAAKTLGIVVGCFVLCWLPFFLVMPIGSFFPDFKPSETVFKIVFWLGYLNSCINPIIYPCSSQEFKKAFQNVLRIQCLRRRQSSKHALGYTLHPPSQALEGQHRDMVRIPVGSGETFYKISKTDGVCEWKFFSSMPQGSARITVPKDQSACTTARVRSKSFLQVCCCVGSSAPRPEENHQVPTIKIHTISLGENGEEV
# Procedure, shortened: (§2)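 Crude P2 brain membranes from male Sprague–Dawley rats (0.2–0.3 mg protein) incubated with 11 concentrations (0.01 nM–100 µM) and 1 nM of [3H]2BFI (I2), [3H]prazosin (α1) or [3H]RX821002 (α2), at room temperature in triplicate. Non-specific binding: BU224, phenylephrine or rauwolscine. Filtration, scintillation counting, Ki by Cheng–Prusoff from 3–4 experiments.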
# [4] = molecular target: T4, Adrenergic receptor alpha-2 (Rattus norvegicus, UniProt P22086+P19328+P22909); assay: Displacement of [3H]RX821002 from alpha2 adrenergic receptor in Sprague-Dawley rat brain membrane after 45 mins by liquid scintillation counting; format: cell membranes; procedure, shortened: as §2
# T4 sequence (P22086 whole entry): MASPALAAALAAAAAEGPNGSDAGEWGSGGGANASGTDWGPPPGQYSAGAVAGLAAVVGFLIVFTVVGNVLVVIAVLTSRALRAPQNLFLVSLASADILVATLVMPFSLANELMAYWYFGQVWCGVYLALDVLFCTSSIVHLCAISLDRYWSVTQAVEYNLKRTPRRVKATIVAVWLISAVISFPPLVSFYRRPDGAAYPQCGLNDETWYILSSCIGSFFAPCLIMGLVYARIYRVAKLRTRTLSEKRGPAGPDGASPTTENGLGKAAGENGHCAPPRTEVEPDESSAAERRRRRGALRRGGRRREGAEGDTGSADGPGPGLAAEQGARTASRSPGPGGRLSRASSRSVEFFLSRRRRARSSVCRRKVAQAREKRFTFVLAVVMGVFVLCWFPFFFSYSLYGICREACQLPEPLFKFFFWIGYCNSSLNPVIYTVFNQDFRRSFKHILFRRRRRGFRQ
# T4 sequence (P19328 whole entry): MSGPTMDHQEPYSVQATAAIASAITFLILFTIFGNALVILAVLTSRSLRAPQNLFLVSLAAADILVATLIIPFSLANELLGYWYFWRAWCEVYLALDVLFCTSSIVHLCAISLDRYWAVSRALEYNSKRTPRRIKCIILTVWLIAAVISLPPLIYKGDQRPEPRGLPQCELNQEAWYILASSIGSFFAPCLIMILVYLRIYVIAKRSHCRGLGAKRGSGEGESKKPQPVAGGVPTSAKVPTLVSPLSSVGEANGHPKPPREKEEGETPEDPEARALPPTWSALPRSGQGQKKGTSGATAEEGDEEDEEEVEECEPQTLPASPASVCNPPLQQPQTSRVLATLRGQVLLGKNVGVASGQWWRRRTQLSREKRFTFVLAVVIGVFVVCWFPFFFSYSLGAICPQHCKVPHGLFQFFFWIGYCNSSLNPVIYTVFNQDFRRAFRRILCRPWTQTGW
# T4 sequence (P22909 whole entry): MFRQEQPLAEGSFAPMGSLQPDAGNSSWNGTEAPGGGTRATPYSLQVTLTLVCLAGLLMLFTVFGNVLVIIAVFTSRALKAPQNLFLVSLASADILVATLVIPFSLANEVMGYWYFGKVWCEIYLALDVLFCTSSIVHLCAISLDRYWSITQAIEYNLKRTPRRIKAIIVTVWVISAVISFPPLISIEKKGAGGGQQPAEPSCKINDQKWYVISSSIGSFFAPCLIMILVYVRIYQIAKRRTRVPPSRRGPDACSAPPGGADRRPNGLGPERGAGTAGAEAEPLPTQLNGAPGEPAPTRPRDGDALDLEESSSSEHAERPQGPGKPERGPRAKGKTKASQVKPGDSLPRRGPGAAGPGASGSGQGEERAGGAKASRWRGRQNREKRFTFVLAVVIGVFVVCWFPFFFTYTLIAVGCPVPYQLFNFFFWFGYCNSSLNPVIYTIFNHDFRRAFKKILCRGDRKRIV
# [5] = molecular target: Nischarin (Rattus norvegicus, UniProt Q4G017); assay: Displacement of [3H]clonidine from imidazoline I1 receptor in Sprague-Dawley rat kidney membrane after 45 mins by liquid scintillation counting; format: cell membranes
# Sequence of Nischarin (Q4G017 whole entry): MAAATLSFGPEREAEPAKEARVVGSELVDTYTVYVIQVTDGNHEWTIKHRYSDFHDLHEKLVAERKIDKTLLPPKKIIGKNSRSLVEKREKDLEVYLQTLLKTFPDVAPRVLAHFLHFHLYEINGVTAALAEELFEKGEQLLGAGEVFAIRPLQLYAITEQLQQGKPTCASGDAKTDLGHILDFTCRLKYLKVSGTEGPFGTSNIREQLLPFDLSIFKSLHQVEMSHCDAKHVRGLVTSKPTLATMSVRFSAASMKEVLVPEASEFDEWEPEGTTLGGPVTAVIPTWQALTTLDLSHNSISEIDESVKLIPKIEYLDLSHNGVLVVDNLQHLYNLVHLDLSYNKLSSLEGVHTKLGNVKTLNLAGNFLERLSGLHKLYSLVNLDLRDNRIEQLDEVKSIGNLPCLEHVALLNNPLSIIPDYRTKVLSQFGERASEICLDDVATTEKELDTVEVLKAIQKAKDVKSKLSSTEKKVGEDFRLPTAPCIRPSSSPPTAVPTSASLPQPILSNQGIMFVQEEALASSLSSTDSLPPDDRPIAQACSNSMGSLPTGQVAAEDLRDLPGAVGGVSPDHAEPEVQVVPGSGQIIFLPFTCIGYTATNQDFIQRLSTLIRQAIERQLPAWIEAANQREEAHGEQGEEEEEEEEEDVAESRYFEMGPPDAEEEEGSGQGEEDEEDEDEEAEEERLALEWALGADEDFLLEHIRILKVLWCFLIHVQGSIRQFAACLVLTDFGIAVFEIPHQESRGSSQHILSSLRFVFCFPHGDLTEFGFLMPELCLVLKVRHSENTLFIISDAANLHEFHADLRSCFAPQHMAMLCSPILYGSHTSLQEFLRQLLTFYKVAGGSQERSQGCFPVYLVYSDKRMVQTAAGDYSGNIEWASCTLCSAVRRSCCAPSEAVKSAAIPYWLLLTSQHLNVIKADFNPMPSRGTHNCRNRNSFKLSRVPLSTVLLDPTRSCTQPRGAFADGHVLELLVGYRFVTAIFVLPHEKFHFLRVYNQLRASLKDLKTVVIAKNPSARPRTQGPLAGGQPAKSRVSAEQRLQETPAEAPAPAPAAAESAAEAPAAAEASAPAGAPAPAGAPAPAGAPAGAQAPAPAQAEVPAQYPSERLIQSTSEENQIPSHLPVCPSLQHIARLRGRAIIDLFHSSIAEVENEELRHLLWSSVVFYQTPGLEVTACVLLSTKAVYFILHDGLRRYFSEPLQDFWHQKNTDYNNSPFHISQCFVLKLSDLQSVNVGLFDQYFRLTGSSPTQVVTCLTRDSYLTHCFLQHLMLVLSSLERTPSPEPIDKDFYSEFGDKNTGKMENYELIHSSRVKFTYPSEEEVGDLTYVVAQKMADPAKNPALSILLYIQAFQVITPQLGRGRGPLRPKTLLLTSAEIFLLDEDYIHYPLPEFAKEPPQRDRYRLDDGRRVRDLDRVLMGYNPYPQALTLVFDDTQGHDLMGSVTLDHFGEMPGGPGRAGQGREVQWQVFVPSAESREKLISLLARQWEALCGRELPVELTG
# Procedure, shortened: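 Specific binding defined by 10 µM rilmenidine. 11 test concentrations, 50 mM Tris-HCl pH 7.4, room temperature 45 min. Filtration through PEI-soaked glass-fibre filters, scintillation counting, IC50 by curve fitting.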
# [6] = species on record: Rattus norvegicus; assay: Selectivity ratio of IC50 for imidazoline I1 receptor in Sprague-Dawley rat kidney membrane to Ki for alpha2 adrenergic receptor in Sprague-Dawley rat brain membrane; format: cell membranes
# [7] = tested on: Rattus norvegicus; assay: Cardioprotectant activity in Wistar rat assessed as change in mean arterial pressure at 0.01 mg/kg, iv; format: functional, Artery
# [8] = tested on: Rattus norvegicus; assay: Cardioprotectant activity in Wistar rat assessed as change in mean arterial pressure at 0.1 mg/kg, iv; format: functional, Artery
# [9] = tested on: Rattus norvegicus; assay: Cardioprotectant activity in Wistar rat assessed as change in mean arterial pressure at 1 mg/kg, iv; format: functional, Artery
# [10] = tested on: Rattus norvegicus; assay: Cardioprotectant activity in Wistar rat assessed as change in heart rate at 0.01 mg/kg, iv; format: functional
# [11] = tested on: Rattus norvegicus; assay: Cardioprotectant activity in Wistar rat assessed as change in heart rate at 0.1 mg/kg, iv; format: functional
# [12] = tested on: Rattus norvegicus; assay: Cardioprotectant activity in Wistar rat assessed as change in heart rate at 1 mg/kg, iv; format: functional
Structure (SMILES),Intrinsic activity [1],EC50 [2],Ki [3],Ki [4],IC50 [5],Ratio [6],Activity [7],Activity [8],Activity [9],Activity [10],Activity [11],Activity [12]
Cc1cccc([C@H](C)c2c[nH]cn2)c1C,60%,–,–,–,–,–,–,–,–,–,–,–
Clc1cccc2c1cnn2N=C1NCCN1,62%,180 nM,–,–,–,–,–,–,–,–,–,–
Cc1cccc2cnn(N=C3NCCN3)c12,32%,37 nM,–,–,–,–,–,–,–,–,–,–
c1ccc2c(c1)cnn2N=C1NCCN1 [MARSANIDINE],18%,160 nM,–,–,–,–,–,–,–,–,–,–
COc1cccc2[nH]nc(N=C3NCCN3)c12.Cl,–,–,196 nM,748 nM,25600 nM,34,–,–,–,–,–,–
Cl.Clc1ccc2c(N=C3NCCN3)n[nH]c2c1,–,–,386 nM,502 nM,2010 nM,4,–,–,–,–,–,–
Cl.c1ccc2c(N=C3NCCN3)n[nH]c2c1,55%,82 nM,–,39.4 nM,3220 nM,82,–,–,–,–,–,–
COc1ccc2[nH]nc(N=C3NCCN3)c2c1.Cl,–,–,244 nM,1460 nM,> 100000 nM,> 68,–,–,–,–,–,–
Clc1cccc2cnn(N=C3NCCN3)c12,48%,15 nM,–,–,–,–,–,–,–,–,–,–
Cl.Clc1cccc2c(N=C3NCCN3)n[nH]c12,66%,73 nM,684 nM,133 nM,4010 nM,30,-12.2 mmHg,-21.7 mmHg,-37.2 mmHg,-35 bpm,-92 bpm,-117 bpm
Cc1cccc2[nH]nc(N=C3NCCN3)c12.Cl,40%,14 nM,46.5 nM,22.6 nM,32500 nM,690,-17.1 mmHg,-53.5 mmHg,-22 mmHg,-43 bpm,-132 bpm,-155 bpm
Cc1ccc2c(N=C3NCCN3)n[nH]c2c1.Cl,–,–,508 nM,176 nM,16600 nM,94.3,–,–,–,–,–,–
Cl.Clc1ccc2[nH]nc(N=C3NCCN3)c2c1,–,–,121 nM,10600 nM,> 100000 nM,> 9.4,–,–,–,–,–,–
Cc1ccc2[nH]nc(N=C3NCCN3)c2c1.Cl,–,–,29000 nM,11400 nM,21200 nM,2,–,–,–,–,–,–
Cl.Clc1cccc2[nH]nc(N=C3NCCN3)c12,13%,240 nM,69.3 nM,15.9 nM,1840 nM,115,-10.8 mmHg,-10.8 mmHg,-23.6 mmHg,-37 bpm,-40 bpm,-68 bpm
Brc1cccc2[nH]nc(N=C3NCCN3)c12.Cl,–,–,984 nM,6420 nM,7560 nM,1,–,–,–,–,–,–
